In ChEMBL document CHEMBL2417524, “Cytotoxic clerodane diterpenoids from the leaves and twigs of Casearia balansae” (J Nat Prod, 2013):
pIC50: −log10 of the molar value.

Assays:
[1] = system: WI-38; assay: Cytotoxicity against human WI38 cells after 72 hrs by MTT assay; format: cell-based; conditions: WI-38, 72 h
Procedure, shortened: (§1)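 Antiproliferative screen on cancer lines PC3, DU145, SKOV3 and A549 and on normal human WI-38 fibroblasts. Paclitaxel was the positive control and DMSO the negative control. IC50 in μM reported as the mean of duplicate measurements.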

[2] = system: A549; assay: Cytotoxicity against human A549 cells after 72 hrs by MTT assay; format: functional, cell-based; conditions: A549, 72 h; procedure, shortened: as §1
[3] = system: DU-145; assay: Cytotoxicity against human DU145 cells after 72 hrs by MTT assay; format: functional, cell-based; conditions: DU-145, 72 h; procedure, shortened: as §1
[4] = system: SK-OV-3; assay: Cytotoxicity against human SKOV3 cells after 72 hrs by MTT assay; format: functional, cell-based; conditions: SK-OV-3, 72 h; procedure, shortened: as §1
[5] = system: PC-3; assay: Cytotoxicity against human PC3 cells after 72 hrs by MTT assay; format: functional, cell-based; conditions: PC-3, 72 h; procedure, shortened: as §1

With `C=CC(=C)CC[C@]1(C)[C@H]2C[C@H](OC(C)=O)C=C3[C@@H](OCC)O[C@H](OC(C)=O)[C@@]32[C@H](OC)C[C@@H]1C` the pIC50 [1] was 4.24, the pIC50 [2] was 4.34 and the pIC50 [3] was 4.29. The pIC50 [4] was 4.00 and the pIC50 [5] was 4.33.
Molecule `C=CC(=C)CC[C@]1(C)[C@H]2C[C@@H](OC(C)=O)C=C3[C@H](OC(C)=O)O[C@H](OC(C)=O)[C@@]32[C@H](OC)C[C@@H]1C` has a pIC50 [1] of 4.88, a pIC50 [2] of 5.15 and a pIC50 [3] of 5.37. It also gave a pIC50 [4] of 5.21 and a pIC50 [5] of 5.33.
`C=CC(=C)CC[C@]1(C)[C@H]2C[C@H]3C[C@@H]4[C@H](OC(C)=O)O[C@H](O3)[C@@]42CC[C@@H]1C` showed a pIC50 [1] of 4.39, a pIC50 [2] of 4.71 and a pIC50 [3] of 4.88. It also gave a pIC50 [4] of 4.51 and a pIC50 [5] of 5.21.
In the case of `C=CC(=C)CC[C@]1(C)[C@H]2C[C@H]3C[C@@H]4[C@@H](OC(C)=O)O[C@H](O3)[C@@]42CC[C@@H]1C`, the pIC50 [1] was 4.29, the pIC50 [2] was 4.62 and the pIC50 [3] was 4.85. It also gave a pIC50 [4] of 4.44 and a pIC50 [5] of 5.25.
Molecule `C=CC(=C)CC[C@]1(C)[C@H]2C[C@H](O)C[C@@H]3[C@H](OC(=O)CCC)O[C@H](OC(C)=O)[C@@]32CC[C@@H]1C` has a pIC50 [1] of 4.24, a pIC50 [2] of 4.86 and a pIC50 [3] of 4.17. For the same molecule, the pIC50 [4] was 4.60 and the pIC50 [5] was 5.14.
In the case of `C=CC(=C)CC[C@]1(C)[C@H]2C[C@H](OC(=O)C(C)CC)C=C3[C@@H](OCC)O[C@H](OC(C)=O)[C@@]32[C@H](O)C[C@@H]1C` (relative stereo), the pIC50 [1] was 4.22, the pIC50 [2] was 4.30 and the pIC50 [3] was 4.83. The pIC50 [4] was 4.82 and the pIC50 [5] was 4.33.
In the case of `C=CC(=C)CC[C@]1(C)[C@H]2CC(=O)C=C3[C@H](OC(C)=O)O[C@H](OC(C)=O)[C@@]32[C@H](OC)C[C@@H]1C` (relative stereo), the pIC50 [1] was 4.69, the pIC50 [2] was 4.88 and the pIC50 [3] was 5.25. It also gave a pIC50 [4] of 4.75 and a pIC50 [5] of 5.19.
For `C=CC(=C)CC[C@]1(C)[C@H]2CC(=O)C=C3[C@H](OC(=O)CCC)O[C@H](OC(C)=O)[C@@]32[C@H](OC)C[C@@H]1C` (relative stereo), the pIC50 [1] was 4.83, the pIC50 [2] was 4.95 and the pIC50 [3] was 5.14. The pIC50 [4] was 5.14 and the pIC50 [5] was 5.34.
In the case of `C=C(C)[C@@H](C)C[C@@H](O)[C@@H](C)[C@H]1CC[C@@]2(C)[C@@H]3CCC4=C(C[C@]35O[C@@H]5C[C@]12C)C(=O)C=CC4(C)C` (relative stereo), the pIC50 [1] was 4.11, the pIC50 [2] was 4.42 and the pIC50 [3] was 4.58. For the same molecule, the pIC50 [4] was 4.13 and the pIC50 [5] was 4.65.
`C=CC(=C)CC[C@]1(C)[C@H](C)CC[C@@]23[C@@H](OC(C)=O)O[C@H](OC(C)=O)[C@@H]2C[C@H](O)C[C@@H]13` (relative stereo) showed a pIC50 [1] of 4.58, a pIC50 [2] of 4.82 and a pIC50 [3] of 5.18. For the same molecule, the pIC50 [4] was 4.75 and the pIC50 [5] was 5.09.
With `C=CC(=C)CC[C@]1(C)[C@H]2C[C@H](OC(=O)C(C)CC)C=C3[C@H](OC(C)=O)O[C@@H](OC(C)=O)[C@@]32[C@H](OC)C[C@@H]1C` (relative stereo) the pIC50 [1] was 4.88, the pIC50 [2] was 5.10 and the pIC50 [3] was 5.32. It also gave a pIC50 [4] of 5.14 and a pIC50 [5] of 5.25.
Molecule `C=CC(=C)CC[C@]1(C)[C@H]2C[C@@H](OC(C)=O)C[C@@H]3[C@H](OC(C)=O)O[C@H](OC(C)=O)[C@@]32CC[C@@H]1C` (relative stereo) has a pIC50 [1] of 4.24, a pIC50 [2] of 4.18 and a pIC50 [3] of 4.70. The pIC50 [4] was 4.42 and the pIC50 [5] was 4.44.
Molecule `C=CC(=C)CC[C@]1(C)[C@H]2C[C@@H](O)C[C@@H]3[C@H](OC(=O)CCC)O[C@H](OC(C)=O)[C@@]32CC[C@@H]1C` (relative stereo) has a pIC50 [1] of 4.68, a pIC50 [2] of 4.79 and a pIC50 [3] of 5.24. It also gave a pIC50 [4] of 4.99 and a pIC50 [5] of 5.20.
Work on `C=CC(=C)CC[C@]1(C)[C@H]2C[C@@H](OC(C)=O)C=C3[C@@H](OCC)O[C@H](OC(C)=O)[C@@]32[C@H](OC)C[C@@H]1C` (relative stereo) yielded a pIC50 [1] of 4.25, a pIC50 [2] of 4.27 and a pIC50 [3] of 4.33. The pIC50 [4] was 4.44 and the pIC50 [5] was 4.47.
`C=CC(=C)CC[C@]1(C)[C@H]2C[C@H](OC(=O)C(C)CC)C=C3[C@H](OC(C)=O)O[C@H](OC(C)=O)[C@@]32[C@H](O)C[C@@H]1C` (relative stereo) was tested, and the pIC50 [1] was 5.01, the pIC50 [2] was 5.24 and the pIC50 [3] was 5.37. For the same molecule, the pIC50 [4] was 5.29 and the pIC50 [5] was 5.35.
Work on `C=CC(=C)CC[C@]1(C)[C@H]2C[C@H](OC(=O)C(C)CC)C=C3[C@H](OC(=O)CCC)O[C@H](OC(C)=O)[C@@]32[C@H](O)C[C@@H]1C` (stereo partly drawn) [CASEAMEMBRIN A] yielded a pIC50 [1] of 4.71, a pIC50 [2] of 4.80 and a pIC50 [3] of 5.30. For the same molecule, the pIC50 [4] was 5.06 and the pIC50 [5] was 4.98.
Molecule `CC(=O)O[C@H]1C(=O)[C@@]2(C)[C@H]([C@H](OC(=O)c3ccccc3)[C@]3(O)C[C@H](OC(=O)[C@H](O)[C@@H](NC(=O)c4ccccc4)c4ccccc4)C(C)=C1C3(C)C)[C@]1(OC(C)=O)CO[C@@H]1C[C@@H]2O` [PACLITAXEL] has a pIC50 [1] of 7.30, a pIC50 [3] of 7.40 and a pIC50 [5] of 7.70.
